Laboratory results from ChEMBL document CHEMBL1154198, “Chemical genetics of Plasmodium falciparum” (Nature, 2010).

Legend:
Plasmodium falciparum [1] = test: ST_JUDE: Plasmodium falciparum 3D7 EC50 (uM) as measured by SYBR green dye; format: functional, organism-based
Plasmodium falciparum [2] = test: ST_JUDE: Plasmodium falciparum K1 EC50 (uM) as measured by SYBR green dye; format: functional, organism-based
Plasmodium falciparum [3] = test: ST_JUDE: Cytotoxicity against Plasmodium falciparum 3D7; format: functional, organism-based
In short: (§1)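 Asexual P. falciparum grown in human erythrocytes, exposed to compounds for 72 h, and growth read as the DNA quantity in treated versus control cultures. Dose-response run at 12 concentrations from 10 μM to 5 nM.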

Plasmodium falciparum [4] = test: ST_JUDE: Cytotoxicity against Plasmodium falciparum K1; format: functional, organism-based; in short: as §1
Plasmodium falciparum [5] = test: ST_JUDE: Cytotoxicity against Plasmodium falciparum V1/S; format: functional, organism-based
Toxoplasma gondii = test: ST_JUDE: Growth inhibition of to Toxoplasma gondii, in human U-2OS cells, as measured by luciferase.; format: functional, organism-based; settings: RH, U2OS
In short: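 T. gondii parasites engineered to express luciferase; drug sensitivity read by luminescence.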

Trypanosoma brucei = test: ST_JUDE: Cytotoxicity using luciferase to measure ATP as an indicator of the viability of Trypanosoma brucei; format: functional, organism-based
Leishmania major = test: ST_JUDE: Cytotoxicity using Alamar Blue to measure viability of Leishmania major; format: functional, organism-based
In short: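 L. major promastigotes; drug susceptibility read with Alamar Blue.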

[6] = ST_JUDE: Cytotoxicity using luciferase to measure ATP as an indicator of the viability of human foreskin fibroblast cells (BJ); format: toxicity, cell-based
[7] = ST_JUDE: Cytotoxicity using luciferase to measure ATP as an indicator of the viability of human epithelial hepatocellular carcinoma cells (HepG2); format: toxicity, cell-based
[8] = ST_JUDE: Cytotoxicity using luciferase to measure ATP as an indicator of the viability of human epithelial embryonic kidney cells (HEK293); format: toxicity, cell-based
[9] = ST_JUDE: Cytotoxicity using luciferase to measure ATP as an indicator of the viability of human Burkitt''s lymphoma lymphoblast cells (Raji); format: toxicity, cell-based
Plasmodium falciparum [10] = test: ST_JUDE: Cytotoxicity against Plasmodium falciparum Dd2; format: functional, organism-based
Plasmodium falciparum [11] = test: ST_JUDE: Cytotoxicity against Plasmodium falciparum W2; format: functional, organism-based
Plasmodium falciparum [12] = test: ST_JUDE: Cytotoxicity against Plasmodium falciparum SB-A6; format: functional, organism-based
Plasmodium falciparum [13] = test: ST_JUDE: Cytotoxicity against Plasmodium falciparum D10 transfected with yeast DHOD; format: functional, organism-based

Row | SMILES | EC50 (Plasmodium falciparum [1]) [µM] | EC50 (Plasmodium falciparum [2]) [µM] | EC50 (Plasmodium falciparum [3]) [µM] | EC50 (Plasmodium falciparum [4]) [µM] | EC50 (Plasmodium falciparum [5]) [µM] | EC50 (Toxoplasma gondii) [µM] | EC50 (Trypanosoma brucei) [µM] | EC50 (Leishmania major) [µM] | EC50 [6] [µM] | EC50 [7] [µM] | EC50 [8] [µM] | EC50 [9] [µM] | EC50 (Plasmodium falciparum [10]) [µM] | EC50 (Plasmodium falciparum [11]) [µM] | EC50 (Plasmodium falciparum [12]) [µM] | EC50 (Plasmodium falciparum [13]) [µM]
1 | CCN1/C(=C/c2cccc[n+]2C)Sc2ccc(OC)cc21 | 0.48 | 0.329 | 0.603 | 0.784 | 1.08 | > 14.3 | 3.73 | 0.0189 | > 26.2 | > 26.2 | > 26.2 | 3.16 | 0.748 | > 6.72 | 1.55 | 1.27
2 | CO/C(O)=C1\C(C)=NC2=C(C(=O)CC(c3ccc(OC)c(OC)c3)C2)C1c1ccccc1F (centres undefined) | 0.504 | 0.433 | 0.427 | 0.412 | 0.911 | > 24.5 | > 42.9 | > 19.2 | > 44.8 | > 44.8 | > 44.8 | > 44.8 | 0.766 | 0.296 | 0.556 | 0.746
3 | Cc1ccc2c(c1)C=C/C(=C\c1sc3ccccc3[n+]1C)N2C | 0.184 | 0.0857 | 0.144 | 0.152 | 0.147 | 3.95 | 0.175 | 0.0012 | 7.95 | 2.25 | 6.53 | 0.74 | 0.204 | 0.0154 | 0.322 | 0.192
4 | Fc1ccc(Nc2nc(NCc3ccco3)c3ccccc3n2)cc1 | 0.673 | > 15 | 0.581 | 1.12 | 1.91 | 13.6 | 12.2 | 0.0029 | 20.1 | 8.25 | 20 | 14.9 | 0.489 | 0.354 | 0.357 | 1.2
5 | O=[N+]([O-])c1ccc(S(=O)(=O)N2CCN(C(=S)NCc3ccco3)CC2)cc1 | 0.185 | 0.132 | 0.261 | 0.252 | 0.269 | > 17.4 | > 30.4 | > 13.6 | > 31.7 | > 31.7 | > 31.7 | > 31.7 | 0.123 | 0.299 | 0.289 | 0.316

Now those with a lower EC50 (Plasmodium falciparum [1]), led by results:

Row | EC50 (Plasmodium falciparum [1]) [µM] | EC50 (Plasmodium falciparum [2]) [µM] | SMILES | EC50 (Plasmodium falciparum [3]) [µM] | EC50 (Plasmodium falciparum [4]) [µM] | EC50 (Plasmodium falciparum [5]) [µM] | EC50 (Toxoplasma gondii) [µM] | EC50 (Trypanosoma brucei) [µM] | EC50 (Leishmania major) [µM] | EC50 [6] [µM] | EC50 [7] [µM] | EC50 [8] [µM] | EC50 [9] [µM] | EC50 (Plasmodium falciparum [10]) [µM] | EC50 (Plasmodium falciparum [11]) [µM] | EC50 (Plasmodium falciparum [12]) [µM] | EC50 (Plasmodium falciparum [13]) [µM]
6 | 0.167 | 0.161 | Cc1cc(Nc2ccc(Br)c(C)c2)n2nc(C)nc2n1 | 0.214 | 0.298 | 0.296 | > 20.7 | > 36.2 | > 16.2 | > 37.8 | > 37.8 | > 37.8 | > 37.8 | 0.205 | 0.12 | > 9.71 | > 9.71
7 | 0.0937 | 8.05 | CC(CNC(=O)c1cn(C2CCCCC2)cc(C(=O)NC(C)(C)C)c1=O)c1ccccc1 (centres undefined) | 0.321 | 0.705 | > 13.6 | > 28.9 | > 50.7 | > 22.6 | > 52.8 | > 52.8 | > 52.8 | > 52.8 | 2.18 | > 13.6 | 0.109 | 0.15
8 | 0.059 | 0.0424 | CCCCN(CCCC)CC(O)COc1ccccc1C(=O)Nc1ccccc1 (centres undefined) | 0.108 | 0.0393 | 0.0545 | > 29.2 | 21.3 | > 22.8 | > 53.2 | > 53.2 | > 53.2 | > 53.2 | 0.0692 | 0.202 | 0.144 | 0.163
9 | 0.0333 | 0.989 | Cc1ccc(N2C(N)=NC(N)=NC2(C)C)cc1 | 0.0214 | 0.676 | > 8.97 | 5.71 | > 33.5 | > 15 | > 34.9 | > 34.9 | > 34.9 | > 34.9 | 2.03 | 0.729 | 0.0151 | 0.785
